We go through three compounds from ChEMBL document CHEMBL3112482, “Nonclassical antifolates, part 5. Benzodiazepine analogs as a new class of DHFR inhibitors: synthesis, antitumor testing and molecular modeling study” (Eur J Med Chem, 2014).

Type in all cases: functional
The subject of test [1] is Cancer cell lines. The experiment in a line: Ratio of 5-FU LC50 to compound LC50 for human ovarian cancer cells. The method in brief: (§1)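 Compounds passing the NCI single-dose primary screen were retested across the 60 human tumour cell lines (nine subpanels) over a 5-log dose range. GI50, TGI and LC50 were recorded for each cell line, with 5-fluorouracil run as the reference drug. Subpanel values for compound and 5-FU were then compared.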

Test [2] relates to Cancer cell lines. The test can be described thus: Ratio of 5-FU GI50 to compound GI50 for human colon cancer cells. The method, boiled down:
as §1

The subject of test [3] is Cancer cell lines. The test can be described thus: Ratio of 5-FU LC50 to compound LC50 for human colon cancer cells. The method in brief: as §1
The test system of test [4] is Cancer cell lines. The test can be described thus: Ratio of 5-FU TGI to compound TGI for human breast cancer cells.
Test [5] concerns Cancer cell lines. The test can be described thus: Ratio of 5-FU GI50 to compound GI50 for human CNS cancer cells. The method, boiled down: as §1
Test [6] has as its system Cancer cell lines. The experiment in a line: Ratio of 5-FU GI50 to compound GI50 for human ovarian cancer cells. The method in brief:
as §1

The test system of the next test is Melanoma cell. The test can be described thus: Ratio of 5-FU LC50 to compound LC50 for human melanoma cells. The method, boiled down:
as §1

Test [7] relates to Cancer cell lines. The experiment in a line: Ratio of 5-FU GI50 to compound GI50 for human non-small cell lung cancer cells. The method in brief:
as §1

Test [8] deals with Cancer cell lines. The experiment in a line: Ratio of 5-FU GI50 to compound GI50 for human breast cancer cells. The method, boiled down:
as §1

For a further test, the system named is Leukemia cell. The experiment in a line: Ratio of 5-FU TGI to compound TGI for human leukemia cells.

For the compound `COc1cc(/C=C2\CCCc3c2nc(N)nc3-c2cc(OC)c(OC)c(OC)c2)cc(OC)c1OC`, the RatioLC50 in the test with Cancer cell lines [1], in the test with Cancer cell lines [3] and in the test on Melanoma cell was 15 throughout. The RatioGI50 in the test on Cancer cell lines [2], with Cancer cell lines [5], in the test on Cancer cell lines [6], in the test on Cancer cell lines [7] and with Cancer cell lines [8] was 15 in each case. Moreover, the Ratio in the test on Cancer cell lines [4] and in the test with Leukemia cell was 15 each time.
With `COc1cc(/C=C2\CCCc3c2nc(C)nc3-c2cc(OC)c(OC)c(OC)c2)cc(OC)c1OC`, the RatioLC50 in the test with Cancer cell lines [1], in the test on Cancer cell lines [3] and with Melanoma cell was 15 in each case. The RatioGI50 with Cancer cell lines [2], in the test on Cancer cell lines [5], in the test on Cancer cell lines [6], in the test with Cancer cell lines [7] and in the test on Cancer cell lines [8] was 15 throughout. Moreover, the Ratio with Cancer cell lines [4] and with Leukemia cell was 15 in each case.
Consider `COc1cc(/C=C2\CCCC3=C(c4cc(OC)c(OC)c(OC)c4)Nc4ccccc4N=C32)cc(OC)c1OC`, for which the RatioLC50 in the test on Cancer cell lines [1], in the test on Cancer cell lines [3] and in the test on Melanoma cell was 11 each time. Moreover, the RatioGI50 in the test with Cancer cell lines [2], in the test with Cancer cell lines [5], in the test with Cancer cell lines [6], with Cancer cell lines [7] and in the test with Cancer cell lines [8] was 11 throughout. Further, the Ratio in the test on Cancer cell lines [4] and in the test with Leukemia cell was 11 in each case.
